Results taken from ChEMBL document CHEMBL4261512, “Discovery of novel trimethoxy-ring BRD4 bromodomain inhibitors: AlphaScreen assay, crystallography and cell-based assay” (Medchemcomm, 2017).
pIC50: −log10 of the molar value.

What was measured:
[1] = molecular target: T1, Bromodomain-containing protein 4 (Homo sapiens, UniProt O60885); test: (§1) Inhibition of SGRG-K(Ac)-GG-K(Ac)-GLGK(Ac)-GGA-K(Ac)-RHRKVGG-K(Biotin) binding to N-terminal 6xHis-tagged human BRD4 bromodomain 1 expressed in Escherichia coli BL21 (DE3) preincubated for 10 mins followed by peptide addition and measured after 10 mins by AlphaScreen assay
Method in brief: (§2)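 AlphaScreen peptide displacement. His-tagged BRD4 BD1 preincubated 10 min at room temperature with compound in buffer (0.1% Triton X-100, 1 mM DTT, 0.1% BSA). Then 25 nM biotinylated tetra-acetylated H4-type peptide added for 10 min, Ni-chelate acceptor beads for 30 min, and streptavidin donor beads for 30 min in subdued light. Alpha signal read; JQ-1 as control. IC50 from four-parameter log-logistic fit.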

[2] = molecular target: T1, Bromodomain-containing protein 4; test: as §1, with “(DE3) at 50 uM” for “(DE3)”, “assay relative to control” for “assay”; method in brief: as §2
MV4-11 [3] = test: Induction of apoptosis in human MV4-11 cells assessed as viable cells after 72 hrs by annexin-V-FITC/propidium iodide staining-based flow cytometric method (reference value: 96.2%); assay type: functional
Method in brief: (§3)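 MV4-11 cells seeded at 3 × 10⁵ in 6-well plates, settled 30 min, then given compound or DMSO for 72 h. Resuspended in 1× binding buffer with Annexin V-FITC for 15 min at room temperature in the dark, then PI added 5 min before flow cytometry. Populations quantified with the instrument software.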

MV4-11 [4] = test: Cell cycle arrest in human MV4-11 cells assessed as accumulation at S phase after 24 hrs by propidium iodide staining-based flow cytometric method (reference value: 33.52%); assay type: functional
MV4-11 [5] = test: Induction of apoptosis in human MV4-11 cells assessed as late apoptotic cells after 72 hrs by annexin-V-FITC/propidium iodide staining-based flow cytometric method (reference value: 2.14%); assay type: functional; method in brief: as §3
MV4-11 [6] = test: Cell cycle arrest in human MV4-11 cells assessed as accumulation at G2 phase after 24 hrs by propidium iodide staining-based flow cytometric method (reference value: 11.98%); assay type: functional
MV4-11 [7] = test: Induction of apoptosis in human MV4-11 cells assessed as necrotic cells after 72 hrs by annexin-V-FITC/propidium iodide staining-based flow cytometric method (reference value: 0%); assay type: functional; method in brief: as §3
MV4-11 [8] = test: Induction of apoptosis in human MV4-11 cells assessed as early apoptotic cells after 72 hrs by annexin-V-FITC/propidium iodide staining-based flow cytometric method (reference value: 1.64%); assay type: functional; method in brief: as §3
MV4-11 [9] = test: Cell cycle arrest in human MV4-11 cells assessed as accumulation at G1 phase after 24 hrs by propidium iodide staining-based flow cytometric method (reference value: 54.50%); assay type: functional
[10] = molecular target: T1, Bromodomain-containing protein 4; test: Binding affinity to N-terminal 6xHis-tagged human BRD4 bromodomain 1 expressed in Escherichia coli BL21 (DE3) assessed as change in melting temperature at 100 uM by SYPRO orange dye-based RT-PCR method (reference value: 0 degC)
[11] = molecular target: T1, Bromodomain-containing protein 4; test: Binding affinity to N-terminal 6xHis-tagged human BRD4 bromodomain 1 expressed in Escherichia coli BL21 (DE3) assessed as change in melting temperature at 200 uM by SYPRO orange dye-based RT-PCR method (reference value: 0 degC)
MV4-11 [12] = test: Cell cycle arrest in human MV4-11 cells assessed as accumulation at G2 phase at 50 uM after 24 hrs by propidium iodide staining-based flow cytometric method (reference value: 11.98%); assay type: functional
MV4-11 [13] = test: Induction of apoptosis in human MV4-11 cells assessed as early apoptotic cells at 50 uM after 72 hrs by annexin-V-FITC/propidium iodide staining-based flow cytometric method (reference value: 1.64%); assay type: functional; method in brief: as §3
[14] = molecular target: T1, Bromodomain-containing protein 4; test: Inhibition of BRD4 in human MV4-11 cells assessed as downregulation of Bcl-2 gene expression after 6 hrs by qRT-PCR method; assay type: cell-based
Method in brief: (§4)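 MV4-11 cells given compound at varied concentrations (10 and 30 μM) for 6 h. Bcl-2, c-Myc and CDK6 transcripts quantified by real-time quantitative PCR relative to untreated control.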

MV4-11 [15] = test: Induction of apoptosis in human MV4-11 cells assessed as late apoptotic cells at 50 uM after 72 hrs by annexin-V-FITC/propidium iodide staining-based flow cytometric method (reference value: 2.14%); assay type: functional; method in brief: as §3
[16] = molecular target: T1, Bromodomain-containing protein 4; test: Inhibition of BRD4 in human MV4-11 cells assessed as downregulation of c-Myc gene expression after 6 hrs by qRT-PCR method; assay type: cell-based; method in brief: as §4
[17] = molecular target: T1, Bromodomain-containing protein 4; test: Inhibition of BRD4 in human MV4-11 cells assessed as downregulation of c-Myc protein expression after 6 hrs by Western blot method; assay type: cell-based
Method in brief: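 MV4-11 cells seeded at 3 × 10⁵ in 6-well plates, settled 30 min, then given graded compound concentrations or DMSO for 6 h. Probed with rabbit anti-c-Myc mAb and HRP-labelled secondary.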

MV4-11 [18] = test: Induction of apoptosis in human MV4-11 cells assessed as necrotic cells at 50 uM after 72 hrs by annexin-V-FITC/propidium iodide staining-based flow cytometric method (reference value: 0%); assay type: functional; method in brief: as §3
[19] = molecular target: T1, Bromodomain-containing protein 4; test: Inhibition of BRD4 in human MV4-11 cells assessed as downregulation of CDK6 gene expression after 6 hrs by qRT-PCR method; assay type: cell-based; method in brief: as §4
MV4-11 [20] = test: Cell cycle arrest in human MV4-11 cells assessed as accumulation at G1 phase at 50 uM after 24 hrs by propidium iodide staining-based flow cytometric method (reference value: 54.50%); assay type: functional
MV4-11 [21] = test: Induction of apoptosis in human MV4-11 cells assessed as viable cells at 50 uM after 72 hrs by annexin-V-FITC/propidium iodide staining-based flow cytometric method (reference value: 96.2%); assay type: functional; conditions: MV4-11, 72 h, read-out: Activity; method in brief: as §3
MV4-11 [22] = test: Antiproliferative activity against human MV4-11 cells after 3 days by Alamar blue assay; assay type: functional, cell-based
Method in brief: (§5)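 MV4-11 cells in RPMI 1640 with 10% FBS and 1% Pen/Strep at 37 °C, 5% CO2. Seeded at 1 × 10⁵–3 × 10⁵, settled 30 min, then given graded compound concentrations or DMSO for three or seven days. Alamar Blue added for 3 h at 37 °C; fluorescence read at ex 544/em 590 nm. Viability normalized to control; IC50 fitted from the dose–response.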

[23] = molecular target: T1, Bromodomain-containing protein 4; test: Binding affinity to N-terminal 6xHis-tagged human BRD4 bromodomain 1 expressed in Escherichia coli BL21 (DE3) assessed as change in melting temperature by SYPRO orange dye-based RT-PCR method
MV4-11 [24] = test: Antiproliferative activity against human MV4-11 cells after 7 days by Alamar blue assay; assay type: functional, cell-based; method in brief: as §5
MV4-11 [25] = test: Cell cycle arrest in human MV4-11 cells assessed as accumulation at S phase at 50 uM after 24 hrs by propidium iodide staining-based flow cytometric method (reference value: 33.52%); assay type: functional

SMILES: COc1cc(C(=O)Nc2nccs2)cc(OC)c1OC
- pIC50 [1]: 5.37

SMILES: COc1cc(C(=O)NCC2CCCO2)cc(OC)c1OC (configuration not stated)
- inhibition [2]: 94%

SMILES: COc1cc2c(cc1-c1c(C)noc1C)ncc1[nH]c(=O)n([C@H](C)c3ccccn3)c12
- Activity (MV4-11 [3]): 47.8%
- Activity (MV4-11 [4]): 6.36%
- Activity (MV4-11 [5]): 33.1%
- Activity (MV4-11 [6]): 2.78%
- Activity (MV4-11 [7]): 0.718%
- Activity (MV4-11 [8]): 18.4%
- Activity (MV4-11 [9]): 90.86%

SMILES: COc1cc(C(=O)NCCc2cccs2)cc(OC)c1OC
- pIC50 [1]: 5.19

SMILES: COC(=O)C(CCSC)NC(=O)c1cc(OC)c(OC)c(OC)c1 (configuration not stated)
- pIC50 [1]: 5.68

SMILES: COc1cc(C(=O)Nc2nnc(C)s2)cc(OC)c1OC
- inhibition [2]: 90%

SMILES: CCC(CO)NC(=O)c1cc(OC)c(OC)c(OC)c1 (configuration not stated)
- inhibition [2]: 94%

SMILES: COc1cc(C(=O)NCCCn2ccnc2)cc(OC)c1OC
- inhibition [2]: 90%

SMILES: CCc1nnc(NC(=O)c2cc(OC)c(OC)c(OC)c2)s1
- inhibition [2]: 90%

SMILES: COc1cc(C(=O)Nc2nc(C)cs2)cc(OC)c1OC
- inhibition [2]: 96%

SMILES: COCc1nnc(NC(=O)c2cc(OC)c(OC)c(OC)c2)s1
- pIC50 [1]: 4.96

SMILES: COC(=O)C(CC(C)C)NC(=O)c1cc(OC)c(OC)c(OC)c1 (configuration not stated)
- pIC50 [1]: 5.07

SMILES: COc1cc(C(=O)Nc2ccnn2C2CCCC2)cc(OC)c1OC
- ΔTm [10]: 1.9 °C
- ΔTm [11]: 3.31 °C
- Activity (MV4-11 [12]): 16.83%
- Activity (MV4-11 [13]): 4.06%
- inhibition [14]: Dose-dependent effect
- Activity (MV4-11 [15]): 6.86%
- inhibition [16]: Dose-dependent effect
- inhibition [17]: Dose-dependent effect
- Activity (MV4-11 [18]): 0.073%
- inhibition [19]: Dose-dependent effect
- Activity (MV4-11 [20]): 79.1%
- viability at 50 µM (MV4-11 [21]): 89%
- Activity (MV4-11 [22]): Dose-dependent effect
- Activity [23]: Dose-dependent effect
- Activity (MV4-11 [24]): Dose-dependent effect
- pIC50 [1]: 5.70
- Activity (MV4-11 [25]): 16.83%

SMILES: COc1cc(C(=O)NCCOc2ccccc2)cc(OC)c1OC
- pIC50 [1]: 5.18

SMILES: COc1cc(C(=O)NC2CCCC2)cc(OC)c1OC
- inhibition [2]: 90%
